Experimental data: BindingDB's records for doi:10.1124/dmd.106.013888 (Act, 2007)

Molecular target: T1, Lanosterol 14-alpha demethylase (Homo sapiens, UniProt Q16850)
T1 sequence (Q16850 whole entry): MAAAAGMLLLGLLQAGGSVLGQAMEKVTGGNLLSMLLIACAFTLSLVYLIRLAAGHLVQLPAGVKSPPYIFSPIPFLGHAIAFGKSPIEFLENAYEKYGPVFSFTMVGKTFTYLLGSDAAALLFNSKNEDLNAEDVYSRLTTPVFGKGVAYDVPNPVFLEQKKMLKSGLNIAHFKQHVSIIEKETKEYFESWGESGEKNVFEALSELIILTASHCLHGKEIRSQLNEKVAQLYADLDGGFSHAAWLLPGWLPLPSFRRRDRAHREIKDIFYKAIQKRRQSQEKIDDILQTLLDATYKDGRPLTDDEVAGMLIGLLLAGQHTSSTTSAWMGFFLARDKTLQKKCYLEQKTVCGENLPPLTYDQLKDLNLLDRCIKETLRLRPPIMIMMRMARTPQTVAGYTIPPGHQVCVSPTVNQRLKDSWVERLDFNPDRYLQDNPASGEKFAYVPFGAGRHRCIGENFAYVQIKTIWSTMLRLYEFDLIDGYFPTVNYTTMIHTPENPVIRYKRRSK
Assay: Inhibition of human CYP51 expressed in Topp 3 cells by lanosterol demethylase assay
Summary of the method: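 0.5 ml phosphate buffer pH 7.4 with KCN, NADPH regenerating system, 60 min at 37 °C. Triene product extracted and quantified by chromatography (ergosterol internal standard). IC50 read from plot of % activity remaining vs concentration.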

O=c1c(CC[S+]([O-])c2ccccc2)c(O)n(-c2ccccc2)n1-c1ccccc1 (stereo unspecified) [1,2-Diphenyl-3,5-dioxo-4-(2-phenylsulfinylethyl)pyrazolidine] showed an IC50 of over 200 µM.
